Data from ChEMBL document CHEMBL3390837, “Bridged tetrahydroisoquinolines as selective NADPH oxidase 2 (Nox2) inhibitors” (Medchemcomm, 2013).

What was measured:
NADPH oxidase 2 = target: T1, NADPH oxidase 2 (Homo sapiens, UniProt P04839); test: Inhibition of full length human NOX2 transfected in COS 22 cells assessed as inhibition of Phorbol 12-myristate 13-acetate-stimulated ROS generation by chemiluminescence assay; format: cell-based; conditions: read-out: IC50
T1 sequence (P04839 whole entry): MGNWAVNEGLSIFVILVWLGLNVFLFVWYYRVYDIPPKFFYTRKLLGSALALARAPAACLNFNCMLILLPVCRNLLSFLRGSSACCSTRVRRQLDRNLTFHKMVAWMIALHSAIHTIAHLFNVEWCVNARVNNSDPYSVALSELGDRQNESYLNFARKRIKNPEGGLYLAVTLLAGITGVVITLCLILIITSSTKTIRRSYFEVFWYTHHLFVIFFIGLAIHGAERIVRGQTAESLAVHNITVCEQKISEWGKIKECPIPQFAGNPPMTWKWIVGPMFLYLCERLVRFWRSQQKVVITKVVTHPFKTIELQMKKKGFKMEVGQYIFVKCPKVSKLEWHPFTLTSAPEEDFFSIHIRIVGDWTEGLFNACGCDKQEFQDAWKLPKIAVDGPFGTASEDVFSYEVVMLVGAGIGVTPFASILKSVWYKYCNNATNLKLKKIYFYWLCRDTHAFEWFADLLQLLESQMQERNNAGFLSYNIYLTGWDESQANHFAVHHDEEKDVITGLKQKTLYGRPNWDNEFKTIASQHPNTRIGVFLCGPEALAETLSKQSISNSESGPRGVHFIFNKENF
How it was run: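 COS-Nox2 (COS-7 stably expressing human p22phox, Nox2, p47phox, p67phox) plated in OPTIMEM at 2.5 x 10³ cells/well; 10 min at 37 °C in PBS with L-012, then stimulated with 5 µM PMA; luminescence followed over time; superoxide specificity checked with SOD 150 U/mL. IC50 by three-parameter non-linear fit, Hill slope 1, top/bottom fixed 100/0.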

NADPH oxidase 5 = target: T2, NADPH oxidase 5 (Homo sapiens, UniProt Q96PH1); test: Inhibition of full length human NOX5 transfected in HEK cells assessed as inhibition of ionomycin-stimulated ROS generation by chemiluminescence assay; format: cell-based, HEK293
T2 sequence (Q96PH1 whole entry): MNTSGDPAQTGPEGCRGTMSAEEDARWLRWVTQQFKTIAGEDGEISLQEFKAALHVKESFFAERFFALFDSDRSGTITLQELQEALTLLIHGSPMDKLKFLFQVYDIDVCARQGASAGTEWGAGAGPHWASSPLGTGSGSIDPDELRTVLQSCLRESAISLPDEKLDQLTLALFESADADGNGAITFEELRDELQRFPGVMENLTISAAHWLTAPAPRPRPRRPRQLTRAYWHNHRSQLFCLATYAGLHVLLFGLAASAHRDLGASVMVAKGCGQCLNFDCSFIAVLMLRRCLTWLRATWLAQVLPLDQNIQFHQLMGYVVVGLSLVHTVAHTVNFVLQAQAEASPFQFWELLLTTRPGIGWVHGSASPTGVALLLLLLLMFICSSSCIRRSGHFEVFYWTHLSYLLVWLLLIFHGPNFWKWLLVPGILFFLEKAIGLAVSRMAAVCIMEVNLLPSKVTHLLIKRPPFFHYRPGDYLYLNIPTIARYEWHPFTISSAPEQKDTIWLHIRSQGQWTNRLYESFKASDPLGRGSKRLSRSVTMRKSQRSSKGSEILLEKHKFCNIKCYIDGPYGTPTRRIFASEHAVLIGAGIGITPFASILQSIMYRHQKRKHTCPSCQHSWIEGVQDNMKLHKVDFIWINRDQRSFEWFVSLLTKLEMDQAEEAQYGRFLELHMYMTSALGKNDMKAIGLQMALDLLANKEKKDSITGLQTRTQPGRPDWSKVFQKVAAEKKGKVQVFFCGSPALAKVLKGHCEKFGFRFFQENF
How it was run: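 HEK-Nox5 cells at 5 × 10⁴ cells/well in OPTIMEM, 10 min at 37 °C in PBS with L-012, then stimulated with 1 µM PMA/0.1 µM ionomycin; luminescence over time; SOD 150 U/mL used to confirm superoxide specificity. IC50 by three-parameter fit, Hill slope 1, top/bottom fixed 100/0.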

[1] = target: Xanthine dehydrogenase/oxidase (Bos taurus, UniProt P80457); test: Inhibition of bovine milk xanthine oxidase assessed as hypoxanthine-stimulated ROS generation by measuring H2O2 production at 25 to 50 uM by fluorescence assay; conditions: cattle
Xanthine dehydrogenase/oxidase, sequence (P80457 whole entry): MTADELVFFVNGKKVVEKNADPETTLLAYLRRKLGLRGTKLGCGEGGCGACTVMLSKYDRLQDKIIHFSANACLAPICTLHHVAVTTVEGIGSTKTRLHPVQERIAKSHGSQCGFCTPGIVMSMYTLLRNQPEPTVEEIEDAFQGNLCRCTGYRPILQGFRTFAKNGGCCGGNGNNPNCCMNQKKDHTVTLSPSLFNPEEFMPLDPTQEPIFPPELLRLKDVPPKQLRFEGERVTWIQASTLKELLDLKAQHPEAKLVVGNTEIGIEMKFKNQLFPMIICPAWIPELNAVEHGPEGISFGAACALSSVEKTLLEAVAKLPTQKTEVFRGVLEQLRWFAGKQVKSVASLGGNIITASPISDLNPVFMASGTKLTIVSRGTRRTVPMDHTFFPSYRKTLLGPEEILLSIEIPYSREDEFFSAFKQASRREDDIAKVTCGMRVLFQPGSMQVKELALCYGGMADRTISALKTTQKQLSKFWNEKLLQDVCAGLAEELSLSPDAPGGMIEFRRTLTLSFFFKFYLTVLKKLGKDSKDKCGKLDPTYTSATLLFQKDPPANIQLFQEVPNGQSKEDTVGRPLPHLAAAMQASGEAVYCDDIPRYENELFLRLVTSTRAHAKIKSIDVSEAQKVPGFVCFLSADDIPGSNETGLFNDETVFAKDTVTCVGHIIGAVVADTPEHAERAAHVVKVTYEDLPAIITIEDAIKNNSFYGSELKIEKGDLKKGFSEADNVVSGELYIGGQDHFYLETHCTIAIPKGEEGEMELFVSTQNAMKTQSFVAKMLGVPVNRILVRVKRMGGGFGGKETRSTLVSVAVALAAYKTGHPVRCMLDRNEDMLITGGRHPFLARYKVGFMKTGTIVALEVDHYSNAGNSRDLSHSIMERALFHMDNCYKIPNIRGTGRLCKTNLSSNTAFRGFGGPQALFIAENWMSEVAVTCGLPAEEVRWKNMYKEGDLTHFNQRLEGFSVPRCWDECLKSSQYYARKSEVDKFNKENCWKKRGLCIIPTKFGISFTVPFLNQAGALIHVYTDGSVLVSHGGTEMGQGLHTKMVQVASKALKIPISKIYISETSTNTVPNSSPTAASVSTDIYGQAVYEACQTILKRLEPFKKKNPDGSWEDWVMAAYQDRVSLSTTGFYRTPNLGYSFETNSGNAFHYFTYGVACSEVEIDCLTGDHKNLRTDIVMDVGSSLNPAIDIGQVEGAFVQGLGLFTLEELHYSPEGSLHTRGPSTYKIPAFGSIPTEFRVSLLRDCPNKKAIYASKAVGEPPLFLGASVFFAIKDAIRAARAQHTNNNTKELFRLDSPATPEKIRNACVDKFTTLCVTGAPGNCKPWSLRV

IC50 (NADPH oxidase 2): 46 µM
IC50 (NADPH oxidase 5): 20 µM
inhibition (INH) [1]: Not Active
Structure (SMILES): C=C(C)C[C@@H]1N[C@H]2CC(C)(C)[C@@H]1c1c(Br)cccc12 (racemic)
